Measured values: ChEMBL document CHEMBL3580634, “Discovery of a high affinity and selective pyridine analog as a potential positron emission tomography imaging agent for cannabinoid type 2 receptor” (J Med Chem, 2015)

Assays:
[1] = Stability in rat plasma assessed as intact compound remaining at 4 MBq at 37 degC incubated for 5 to 20 mins by radio-TLC method; format: ADME, cell-free; conditions: read-out: Stability
Outline: (§1)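 Mouse, rat or human plasma was incubated with formulated radiotracer (4 MBq) at 37 °C with shaking. Aliquots taken at 5, 10, 15 and 20 min were quenched with ice-cold acetonitrile and centrifuged. Supernatant was analysed by radio-TLC in hexane/EtOAc (1:1).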

[2] = system: Brain; assay: Biodistribution in brain of mouse model of LPS-induced neuroinflammation at 10 to 27 MBq, iv treated with 10 mg/kg LPS 5 days before PET scan by PET imaging method; format: ADME, organism-based; conditions: in vivo, 120 h
Outline: (§2)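 Male CD-1 mice got 10 mg/kg LPS (E. coli O111:B4) or saline ip 5 days before PET. Under isoflurane, 10–27 MBq tracer was injected via tail vein, with 60 min PET then CT. For blocking, 2.0 mg/kg blocker or vehicle was given sc 30 min before tracer. Whole-brain ROI was taken on an MRI T2 template, expressed as SUV; n = 2 per condition.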

[3] = Stability in mouse plasma assessed as intact compound remaining at 4 MBq at 37 degC incubated for 5 to 20 mins by radio-TLC method; format: ADME, cell-free; conditions: read-out: Stability; outline: as §1
[4] = system: Brain; assay: Biodistribution in brain of mouse model of LPS-induced neuroinflammation at 10 to 27 MBq, iv treated with 2 mg/kg CB2 ligand GW405833 injected 30 mins before PECT acquisition by PET imaging method; format: ADME, organism-based; conditions: in vivo, 0.5 h; outline: as §2
[5] = Biodistribution in Wistar rat plasma assessed as intact parent tracer level at 48 MBq, iv measured after 20 mins by radio-TLC method; format: ADME, organism-based; conditions: read-out: Drug uptake
Outline: (§3)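 After iv tracer, rat plasma was taken at 5, 10 and 20 min. Urine and brain were collected at 20 min sacrifice. Plasma was separated at 5000g, 5 min, 4 °C. Proteins in plasma, urine and PBS brain homogenate were precipitated with cold acetonitrile and centrifuged. Supernatants were run by radio-TLC in hexane/EtOAc (1:1), reported as % of total activity.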

[6] = system: Spleen; assay: Biodistribution in Wistar rat spleen at 11 to 18 MBq, iv measured after 10 mins by PET/CT imaging method; format: ADME, organism-based; conditions: in vivo
Outline: (§4)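 Isoflurane-anaesthetized male Wistar rats received 11–18 MBq (0.06–0.09 nmol) tracer via tail vein. Dynamic PET ran 60 min from injection, then CT. For displacement, 1.5 mg/kg blocker was given iv 10 min after tracer; 2 rats per condition. Temperature held at 37 °C. Reconstruction by 2D-OSEM without attenuation correction. Uptake given as SUV.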

[7] = system: Spleen; assay: Biodistribution in Wistar rat spleen at 6 to 10 MBq, iv treated with 1.5 mg/kg CB2 ligand GW405833 injected 1 mins after compound dosing by gamma counting method; format: ADME, organism-based; conditions: in vivo
[8] = system: Spleen; assay: Biodistribution in rat spleen at 0.2 nM incubated for 15 mins by autoradiography; format: ADME; conditions: 0.25 h, 0.0002 µM
Outline: (§5)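 Mouse or rat spleen cryosections (20 μm) were thawed on ice and preconditioned in 50 mM Tris/HCl, 5% BSA, pH 7.4, then incubated 15 min at rt with 0.2 nM radioligand, alone or with 5 μM blocker. Washed in Tris/HCl with 1% BSA and 5% EtOH (2 × 2 min) and water on ice, then exposed 30 min to phosphor imager plates.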

[9] = system: Liver; assay: Biodistribution in Wistar rat liver at 6 to 10 MBq, iv measured after 15 mins by gamma counting method; format: ADME, organism-based; conditions: in vivo, 0.25 h
Outline: (§6)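 Male Wistar rats (5 weeks old) received 6–10 MBq (0.03–0.05 nmol) tracer via tail vein. For blocking, 1.5 mg/kg blocker was given iv shortly before the tracer (n = 3). Rats were decapitated under isoflurane at 15 min pi. Organs were weighed and gamma-counted, expressed as normalized %ID/g tissue (per 1 kg body weight). One baseline animal was excluded for paravenous injection.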

[10] = system: Spleen; assay: Biodistribution in Wistar rat spleen at 11 to 18 MBq, iv treated with 1.5 mg/kg CB2 ligand GW405833 injected 10 mins after compound dosing by PET/CT imaging method; format: ADME, organism-based; conditions: in vivo; outline: as §4
[11] = system: Spleen; assay: Biodistribution in Wistar rat spleen at 11 to 18 MBq, iv measured during first 10 mins by PET/CT imaging method; format: ADME, organism-based; conditions: in vivo; outline: as §4
[12] = system: Plasma; assay: Stability in human plasma assessed as compound degradation at 4 MBq at 37 degC […] by radio-TLC method; format: ADME, cell-free; conditions: 40 min
[13] = Biodistribution in Wistar rat plasma assessed as intact parent tracer level at 48 MBq, iv measured after 10 mins by radio-TLC method; format: ADME, organism-based; conditions: read-out: Drug uptake; outline: as §3
[14] = system: Spleen; assay: Biodistribution in Wistar rat spleen at 11 to 18 MBq, iv treated with 1.5 mg/kg CB2 ligand GW405833 injected 10 mins after compound dosing and measured 15 mins after GW405833 dosing by PET/CT imaging method; format: ADME, organism-based; conditions: in vivo, 0.25 h; outline: as §4
[15] = system: Small intestine; assay: Biodistribution in Wistar rat small intestine at 6 to 10 MBq, iv measured after 15 mins by gamma counting method; format: ADME, organism-based; conditions: in vivo, 0.25 h; outline: as §6
[16] = system: Brain; assay: Biodistribution in Wistar rat brain at 48 MBq, iv measured after 20 mins by radio-TLC method; format: ADME, organism-based; conditions: in vivo
[17] = Lipophilicity, log D of the compound in n-octanol/phosphate buffer pH 7.4 by shake flask method; format: physicochemical
[18] = Lipophilicity, log D of the radio-labeled compound in n-octanol/phosphate buffer pH 7.4 by shake flask method; format: physicochemical
Outline: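 Formulated radiotracer (8 MBq) was added to n-octanol and phosphate buffer pH 7.4, each presaturated with the other, shaken 15 min and centrifuged 5000g 5 min. Radioactivity in both phases was gamma-counted and D taken as their ratio; n = 5.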

[19] = Drug metabolism in Wistar rat urine assessed as hydrophilic radio-metabolites level at 48 MBq, iv measured after 5 to 20 mins by radio-TLC method; format: ADME, organism-based; conditions: in vivo; outline: as §3
[20] = molecular target: T1, Cannabinoid receptor 2 (Homo sapiens, UniProt P34972); assay: Displacement of [3H]CP-55,940 from human CB2 receptor expressed in CHO cell membranes
T1 sequence (P34972 whole entry): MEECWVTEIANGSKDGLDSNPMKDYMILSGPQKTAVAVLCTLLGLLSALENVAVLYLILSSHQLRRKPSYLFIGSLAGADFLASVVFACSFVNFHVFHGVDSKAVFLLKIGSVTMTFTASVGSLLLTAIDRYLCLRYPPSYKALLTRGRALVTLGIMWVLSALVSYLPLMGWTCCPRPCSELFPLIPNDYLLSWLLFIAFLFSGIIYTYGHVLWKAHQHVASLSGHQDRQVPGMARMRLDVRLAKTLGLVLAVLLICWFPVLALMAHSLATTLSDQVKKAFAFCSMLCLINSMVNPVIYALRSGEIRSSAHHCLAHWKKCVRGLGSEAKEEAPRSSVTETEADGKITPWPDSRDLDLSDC
Outline: (§7)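 Membranes from CHO cells expressing human or murine CB2 were incubated with [3H]CP-55,940 in 50 mM Tris, 5 mM MgCl2, 2.5 mM EGTA, 0.1% fatty-acid-free BSA, pH 7.4, 1 h at 30 °C with shaking. Reaction stopped by filtration through PEI-coated GF/B. Ki from nonlinear regression using saturation-derived Kd. Ten concentrations in triplicate.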

[21] = Biodistribution in Wistar rat plasma assessed as intact parent tracer level at 48 MBq, iv measured after 5 mins by radio-TLC method; format: ADME, organism-based; conditions: read-out: Drug uptake; outline: as §3
[22] = system: Spleen; assay: Biodistribution in rat spleen at 0.2 nM incubated for 15 mins in presence of 5 uM CB2 ligand GW405833 by autoradiography; format: ADME; conditions: 0.25 h, 0.0002 µM; outline: as §5
[23] = system: Brain; assay: Biodistribution in Wistar rat brain at 6 to 10 MBq, iv measured after 15 mins by gamma counting method; format: ADME, organism-based; conditions: in vivo, 0.25 h; outline: as §6
[24] = system: Spleen; assay: Biodistribution in mouse spleen at 0.2 nM incubated for 15 mins in presence of 5 uM CB2 ligand GW405833 by autoradiography; format: ADME; conditions: 0.25 h, 0.0002 µM; outline: as §5
[25] = system: Spleen; assay: Biodistribution in mouse spleen at 0.2 nM incubated for 15 mins by autoradiography; format: ADME; conditions: 0.25 h, 0.0002 µM; outline: as §5
[26] = molecular target: Cannabinoid receptor 1 (Homo sapiens, UniProt P21554); assay: Activity at human CB1 receptor expressed in CHO cells assessed as cAMP accumulation incubated for 30 mins by time-resolved FRET assay; format: functional, cell-based
Sequence of Cannabinoid receptor 1 (P21554 whole entry, looked up): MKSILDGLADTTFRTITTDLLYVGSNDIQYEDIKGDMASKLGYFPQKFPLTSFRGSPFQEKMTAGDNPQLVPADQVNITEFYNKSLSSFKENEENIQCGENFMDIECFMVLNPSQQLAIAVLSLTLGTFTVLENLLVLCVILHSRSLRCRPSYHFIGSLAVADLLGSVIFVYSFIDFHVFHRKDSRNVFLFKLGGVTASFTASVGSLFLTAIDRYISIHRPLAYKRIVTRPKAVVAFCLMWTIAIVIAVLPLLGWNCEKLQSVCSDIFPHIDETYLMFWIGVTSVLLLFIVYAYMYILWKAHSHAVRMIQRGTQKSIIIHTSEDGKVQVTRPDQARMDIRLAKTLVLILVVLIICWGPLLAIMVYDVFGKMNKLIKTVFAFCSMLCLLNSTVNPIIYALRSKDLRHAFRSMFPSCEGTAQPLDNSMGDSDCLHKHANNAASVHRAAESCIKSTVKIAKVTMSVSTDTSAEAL
Outline: (§8)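 CHO cells expressing human CB1 or CB2 were seeded 1 day before in DMEM/HT supplement/10% FCS. Medium was replaced with Krebs Ringer bicarbonate buffer containing 1 mM IBMX, 30 min at 30 °C, then compound added for 30 min at 30 °C. cAMP was read by time-resolved FRET (cAMP-Nano-TRF kit) against a standard curve from 10 μM to 0.13 nM. Ten concentrations in triplicate, single experiment.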

[27] = molecular target: Cannabinoid receptor 2 (Mus musculus, UniProt P47936); assay: Displacement of [3H]CP-55,940 from mouse CB2 receptor expressed in CHO cell membranes; outline: as §7
Sequence of Cannabinoid receptor 2 (Mus musculus, UniProt P47936) (P47936 whole entry): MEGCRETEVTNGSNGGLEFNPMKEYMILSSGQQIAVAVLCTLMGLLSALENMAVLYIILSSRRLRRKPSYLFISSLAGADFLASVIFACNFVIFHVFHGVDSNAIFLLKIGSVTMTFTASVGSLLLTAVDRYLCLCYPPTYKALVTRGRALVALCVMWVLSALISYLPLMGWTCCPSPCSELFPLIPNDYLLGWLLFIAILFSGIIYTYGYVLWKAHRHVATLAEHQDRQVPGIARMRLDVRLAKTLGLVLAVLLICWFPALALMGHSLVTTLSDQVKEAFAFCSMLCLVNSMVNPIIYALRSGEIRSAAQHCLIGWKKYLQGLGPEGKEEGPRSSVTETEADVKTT

[28] = molecular target: T1, Cannabinoid receptor 2; assay: Activity at human CB2 receptor expressed in CHO cells assessed as cAMP accumulation incubated for 30 mins by time-resolved FRET assay; format: functional, cell-based; outline: as §8

CCOC(=O)C(CC)(CC)NC(=O)c1ccc(N2CC(O[11CH3])C2)c(OCC2CC2)n1
remaining at 4 MBq [1]: 86%
Drug uptake [2]: Active
remaining at 4 MBq [3]: 84%
Drug uptake [4]: Not Active
remaining at 20 min [5]: 21%
Drug uptake [6]: Not Active
Drug uptake [7]: Not Active
Drug uptake [8]: Active
Drug uptake [9]: Active
Drug uptake [10]: Not Active
Drug uptake [11]: Active
Stability [12]: Stable
remaining at 10 min [13]: 37%
Drug uptake [14]: Not Active
Drug uptake [15]: Active
Drug uptake [16]: Not Active
logD [17]: 1.94
logD [18]: 1.94
Drug metabolism [19]: metabolite_detected
Ki [20]: 2.5 nM
remaining at 5 min [21]: 51%
Drug uptake [22]: Not Active
Drug uptake [23]: Not Active
Drug uptake [24]: Not Active
Drug uptake [25]: Active

CCC(CC)(NC(=O)c1ccc(N2CC(F)(F)C2)c(OCC2CC2)n1)C(=O)NC
EC50 [26]: > 10000 nM
logD [17]: 3.76
Ki [20]: 179 nM
Ki [27]: 245 nM
EC50 [28]: 4.3 nM

CC(C)(Cc1nnc(-c2ccc(F)cc2)o1)NC(=O)c1ccc(N2CC(F)(F)C2)c(OCC2CC2)n1
EC50 [26]: > 10000 nM
Ki [20]: 3030 nM
Ki [27]: 1050 nM

COCCOCC(C)(C)c1cc(NC(=O)c2ccc(C3CCCC3)c(OCC3CC3)n2)on1
EC50 [26]: > 10000 nM
Ki [20]: 294 nM
Ki [27]: 12.7 nM

CC(C)(NC(=O)c1ccc(N2CC(F)(F)C2)c(OCC2CC2)n1)c1nnc(-c2ccccc2)o1
EC50 [26]: > 10000 nM
Ki [20]: 3960 nM
Ki [27]: > 10000 nM
EC50 [28]: > 10000 nM

CCC(CC)(NC(=O)c1ccc(N2CC(F)(F)C2)c(OCC2CC2)n1)C(=O)NCCF
EC50 [26]: > 10000 nM
Ki [20]: 774 nM
Ki [27]: 403 nM
EC50 [28]: 27 nM

CCC(CC)(NC(=O)c1ccc(N2CC(OC)C2)c(OCC2CC2)n1)C(=O)NC
EC50 [26]: > 10000 nM
logD [17]: 3.18
Ki [20]: 170 nM
Ki [27]: 60.4 nM

COC1CN(c2ccc(C(=O)NC(C)(C)Cc3nnc(-c4ccc(F)cc4)o3)nc2OCC2CC2)C1
EC50 [26]: > 10000 nM
Ki [20]: 466 nM
Ki [27]: 504 nM
EC50 [28]: 1810 nM

CC(C)(Cc1nnc(-c2ccc(F)cc2)o1)NC(=O)c1ccc(C2CCCC2)c(OCC2CC2)n1
EC50 [26]: > 10000 nM
Ki [20]: 416 nM
Ki [27]: 403 nM

CC(C)(NC(=O)c1ccc(N2CC(F)(F)C2)c(OCC2CC2)n1)c1nnc(-c2cccnc2)o1
EC50 [26]: > 10000 nM
Ki [20]: > 10000 nM
Ki [27]: > 10000 nM
EC50 [28]: 396 nM
